MC4R ag barr: activates human MC4R beta-arrestin recruitment | P32245 | U2OS MC4R beta-arrestin complementation, luminescence; percent of melanotan II response, DMSO zero | activation, % at 8.9 µM | 360,000 tested, 0.98% active;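 active = activation above a per-plate cutoff, the mean activation of sample wells on that plate plus 3 SD, cut at about 8% in these data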
Target sequence (P32245 whole entry, looked up): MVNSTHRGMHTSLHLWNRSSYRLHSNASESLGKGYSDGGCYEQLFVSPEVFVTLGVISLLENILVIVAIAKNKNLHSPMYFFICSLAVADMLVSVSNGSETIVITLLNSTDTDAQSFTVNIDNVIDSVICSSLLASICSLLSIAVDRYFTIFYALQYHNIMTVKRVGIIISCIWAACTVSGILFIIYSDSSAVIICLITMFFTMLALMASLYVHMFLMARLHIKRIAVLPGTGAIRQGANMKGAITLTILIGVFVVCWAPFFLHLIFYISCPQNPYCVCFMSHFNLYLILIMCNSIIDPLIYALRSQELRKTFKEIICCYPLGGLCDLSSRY
NTR1 agonist: activates human neurotensin receptor 1. P30989. NTR1-U2OS beta-arrestin-GFP spot imaging, agonist mode. activation, % at 20 µM. 330,000 tested, 0.17% active;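 active = activation at or above 40% of the spot to cytoplasm intensity ratio, with at least 20 cells analyzed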;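 note: 0% = DMSO without peptide and 100% = 100 nM NTR1 peptide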
AI-2 QS mod: modulates the Vibrio harveyi AI-2 quorum sensing system | Vibrio harveyi JMH597 AI-2 luminescence/OD600 ratio, 9 h; active compounds read low; strain lacks LuxN and CqsS sensors; 0 = neutral-control median | activity change, % at 7.5 µM | 300,000 tested, 0.4% active | AID 2094; in the data active = activity change below about -75%, passing the limit was not always enough;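 note: luminescence divided by OD600 gain over 9 h not by final OD600 alone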
MC4R antagonist: human MC4R antagonism in cAMP assay. 360,000 tested, 0.48% active. MC4R-expressing cells, MTII-stimulated cAMP, LANCE TR-FRET. P32245. inhibition, % at 6.5 µM;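 active = inhibition above its plate's cutoff, the mean of tested wells on that plate plus 3 SD, cut at about 29% in these data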;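 note: 0% = Melanotan II alone and 100% = Melanotan II plus saturating MCL0020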
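Material: U2OS-MC4R stable cell line | Reagent: Melanotan II challenge after compound preincubation | Doses: One concentration, 6.5 µM nominal | Incubation: 30-min compound preincubation, 1-h Melanotan II challenge, 1-h detection, room temperature | Signal: TR-FRET cAMP assay | Replicates: One well per compound, no replicates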
U2OS cAMP counter: U2OS forskolin cAMP inhibition counter-screen; inhibition, % at 6.5 µM; parental U2OS, LANCE TR-FRET; AID 602193; shares compounds with MC4R antagonist; 1,600 tested, 26% active;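 active = mean inhibition over triplicates above the low-control well mean plus 3 SD, set per campaign, cut at about 13% in these data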;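 note: signal is single emission at 671 nm which falls as cellular cAMP rises; 0% = forskolin-stimulated wells and 100% = buffer without forskolin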
MC4R cAMP antag: human MC4R cAMP antagonism confirmation; shares compounds with MC4R antagonist; MC4R-expressing cells, MTII-stimulated cAMP, TR-FRET; inhibition, % at 6.5 µM; 1,600 tested, 27% active; in the data active = inhibition above about 29%;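 note: 0% = agonist stimulated wells alone and 100% = agonist stimulated wells plus saturating reference antagonist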
Starred values were filed as active, the others as inactive; . = no result given; + = active, no number. An excerpt weighted towards active compounds, which were near 1.8% of everything screened.

SMILES | MC4R ag barr | NTR1 agonist | AI-2 QS mod | MC4R antagonist | U2OS cAMP counter | MC4R cAMP antag
C/C(CC(=O)Nc1cccc(Cl)c1Cl)=N\NC(=O)C(=O)N1CCCC1 | -1 | 0 | 9 | 9 | . | .
Cc1nc2c(sc3nc(N4CCOCC4)c4c(c32)CC(C)(C)OC4)c(-c2ccccc2)c1C(=O)O | 0 | 5 | 25 | 40* | 12 | 20
CC(C)(C)Cc1nnc(NC(=O)CCC2CCCCC2)s1 | -1 | 1 | 10 | 2 | . | .
CCCCOc1cccc(OCC(=O)Nc2nc3ccccc3[nH]2)c1 | 7 | -2 | -5 | 33* | -9 | -23
COCCNC(=O)C(c1ccccc1F)N(C(=O)C(=O)NC1CCCC1)C1CCCCC1 (stereo not given) | -1 | 1 | -4 | 29* | -1 | -5
CNc1c(NS(=O)(=O)c2ccc(Br)cc2)c(=O)oc2ccccc12 | 1 | -1 | 21 | 0 | . | .
COc1ccc(-c2nn(-c3ccccc3)cc2/C=N/NC(=O)c2ccc(Br)o2)cc1 | 0 | 7 | 16 | -1 | . | .
CSCCC(NC(=O)c1cccc(C)c1)C(=O)OCC(=O)NC(=O)c1cccn1C (stereo not given) | -1 | 0 | 16 | 11 | . | .
CCNS(=O)(=O)c1ccc(NS(=O)(=O)c2cc(C)ccc2C)cc1 | -1 | -2 | 13 | -1 | . | .
COc1cc(Cl)c(C)cc1NCC(=O)Nc1cccc(S(=O)(=O)N2CCCC2)c1 | -1 | 0 | . | 7 | . | .
C=CCn1c(C)cc(/C([O-])=C(/C(=S)Nc2ccc(OC(F)F)cc2)[n+]2ccc(N(C)C)cc2)c1C | 2 | 0 | 11 | 29* | 2 | 4
CC(C)Cn1c(N)c(C(=O)COC(=O)c2ccc([N+](=O)[O-])o2)c(=O)n(C)c1=O | -2 | 3 | 14 | 35* | 10 | 19
NS(=O)(=O)c1ccc(CNC(=O)c2cc(-c3ccccn3)nc3ccc(Cl)cc23)cc1 | -2 | 0 | 4 | 30* | 12 | 13
CCc1ccccc1NC(=O)CNC(=O)CNC(=O)c1cccs1 | 0 | -2 | . | -8 | . | .
COc1ccc(OC)c(Cc2nnc(CCC(=O)N3CCCCC3c3nccs3)o2)c1 (stereo not given) | 1 | 3 | 21 | 30* | -5 | -21
CSCCC(Nc1ncnc2ccc(Br)cc12)C(=O)O (stereo not given) | 0 | 1 | 23 | 31* | 8 | 12
Cc1cccc(CNc2ncc(-c3cccc([N+](=O)[O-])c3)n2C)c1 | -1 | 3 | -1 | 33* | 2 | -1
COc1ccc(C(=O)c2sc(Nc3ccccc3)c(C(=O)Nc3ccc(OC)c(OC)c3)c2N)cc1 | -2 | 4 | 34 | 9 | . | .
CC(=O)Nc1sc2c(c1C(c1ccc(F)cc1)N1CCOCC1)CCCC2 (stereo not given) | 2 | 3 | 16 | 29* | 2 | 6
CCOc1ccccc1CN1CCNC(=O)C1CC(=O)N(C)Cc1cnccn1 (stereo not given) | -2 | 1 | 18 | 1 | . | .
O=C(OC1CCOC1=O)c1cc(-c2cccs2)nc2ccccc12 (stereo not given) | 1 | 5 | 28 | 35* | 26* | 38*
CC(C)(C)Cc1nnc(NC(=O)CN2C(=O)c3ccccc3C2=O)s1 | -1 | 1 | 13 | -4 | . | .
N#Cc1ccsc1NC(=O)c1ccc(Cl)c([N+](=O)[O-])c1 | -1 | 4 | 30 | 36* | 10 | 11
O=C(COC(=O)c1ccccc1Br)Nc1ccc2[nH]c(=O)[nH]c2c1 | -1 | 0 | -32 | 0 | . | .
O=C(Cc1ccc([N+](=O)[O-])cc1)Nc1cccc(C(=O)N2CCCCC2)c1 | -1 | -2 | . | 1 | . | .
SMILES | MC4R ag barr | NTR1 agonist | AI-2 QS mod | MC4R antagonist | U2OS cAMP counter | MC4R cAMP antag
O=C(CN1CCOCC1)Nc1ncc(Cc2ccccc2Cl)s1 | -2 | 0 | -2 | 5 | . | .
CCCOc1ccc(/C(O)=C2\C(=O)C(=O)N(c3ccccn3)C2c2ccccc2F)cc1C (stereo not given) | 3 | 2 | 34 | 42* | 33* | 20
CC1CCCC(C)N1C(=O)COC(=O)CNC(=O)c1ccc(Cl)cc1Cl (stereo not given) | -1 | 2 | 6 | 29* | 18* | 19
COc1ccccc1NC(=O)c1ccc(NC(=O)Cc2n[nH]c(=O)c3ccccc23)cc1 | 2 | 2 | 33 | 30* | 5 | 1
O=C(Nc1nc(-c2ccccn2)cs1)c1cc(Cl)ccc1[N+](=O)[O-] | -1 | 2 | 74 | 29* | 32* | 18
Cc1ccc(S(=O)(=O)n2cccc2/C=C/[N+](=O)[O-])cc1 | -2 | . | . | 38* | 7 | 5
O=C1OC(c2ccccc2)=NC12CC2c1ccc(Cl)cc1 (stereo not given) | -1 | 25 | 17 | 29* | 0 | 4
Cn1cnnc1SCC(=O)Nc1sc2c(c1C#N)CCCCC2 | -1 | 0 | 16 | 2 | . | .
Cc1c(N)cccc1-n1cnnn1 | -2 | -1 | 18 | 18 | . | .
CSCCC(NC(=O)c1cccc(C)c1)C(=O)OCN1C(=O)c2ccccc2C1=O (stereo not given) | -2 | 0 | 28 | 30* | 10 | 41*
CN(C(=O)COC(=O)c1cnc(Cl)c(Cl)c1)C1CCCCC1 | -4 | 3 | . | 40* | 22* | 39*
Cc1ccc(NC(=O)COC(=O)c2ccc(S(=O)(=O)N3CCCC3)cc2)cc1 | 4 | 3 | . | 8 | . | .
O=C(O)CCC(=O)c1ccc2sc3ccccc3c2c1 | -1 | . | . | 7 | . | .
COCCNC(=O)c1cccc2c(-c3cccc(C(N)=O)c3)coc12 | -1 | . | . | 5 | . | .
CCCNC(=O)CCc1c(C)nc2nc(-c3cc(OC)cc(OC)c3)nn2c1C | -1 | -1 | 24 | -4 | . | .
COCCNC(=O)CCc1c(C)nc2nc(-c3cc(OC)cc(OC)c3)nn2c1C | 0 | 0 | 1 | 29* | 1 | -17
CCCNC(=O)c1ccc(N2CCC3(CC2)CC(c2ccccc2)=NO3)c(NC(=O)c2ccco2)c1 | -1 | 0 | 34 | 33* | 5 | 17
CC(C)Sc1nnc(SCC(=O)NCCCN2CCCC2=O)s1 | -1 | 0 | . | 4 | . | .
C[C@H](NC(=O)c1nc[nH]c1C(=O)N[C@@H](Cc1ccccc1)C(=O)OCc1ccccc1)C(=O)OC(C)(C)C | 8 | 26 | 0 | 34* | 8 | 11
O=C(OCc1nnc(-c2ccc(Cl)cc2)o1)c1ccncc1 | -1 | 2 | -2 | 1 | . | .
CC(=O)Nc1ccccc1OCCOc1ccc(Br)cc1 | -1 | 2 | 2 | 36* | 1 | -4
O=C(NCCCN1CCCC1=O)Nc1ccc(Br)cc1Cl | -3 | 0 | 23 | 8 | . | .

Bioassay records: PubChem, several laboratories
